Data from ChEMBL document CHEMBL1944515 (J Med Chem, 2012).
Active and inactive are the calls of the source. The rule behind the calls is not given here.

Legend:
[1] = system: HT-29; experiment: Cytotoxicity against human HT-29 cells after 72 hrs by MTT assay; type: functional, cell-based; conditions: HT-29, 72 h
[2] = Inhibition of bovine tubulin polymerisation after 20 mins by turbidimetric analysis; design: species or system Bos taurus
In short: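 Bovine brain tubulin at 10 μM was preincubated with varying compound concentrations in glutamate buffer at 30 °C, cooled to 0 °C, and 0.4 mM GTP added. Samples were warmed to 30 °C and assembly followed by turbidity at 350 nm.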

[3] = system: HL-60; experiment: Cytotoxicity against human HL60 cells after 72 hrs by MTT assay; type: functional, cell-based; conditions: HL-60, 72 h
[4] = system: MCF7; experiment: Cytotoxicity against human MCF7 cells after 72 hrs by MTT assay; type: functional, cell-based; conditions: MCF7, 72 h
[5] = system: HeLa; experiment: Cytotoxicity against human HeLa cells after 72 hrs by MTT assay; type: functional, cell-based
[6] = system: A549; experiment: Cytotoxicity against human A549 cells after 72 hrs by MTT assay; type: functional, cell-based; conditions: A549, 72 h
[7] = organism: Bos taurus; experiment: Displacement of [3H]colchicine from bovine tubulin at 5 uM by DEAE-cellulose filter method
In short: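 Inhibition of [3H]colchicine binding was measured in mixtures of 1 μM tubulin, 5 μM [3H]colchicine and 5 μM test compound. Results are percent inhibition of binding.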

[8] = system: Jurkat; experiment: Cytotoxicity against human Jurkat cells after 72 hrs by MTT assay; type: functional, cell-based
In short: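 8 × 10^3 cells/well were preincubated 18 h at 37 °C, 5% CO2, then given graded concentrations for 72 h, with final DMSO not above 0.25%. Viability was read by MTT. […] Mean ± SE from at least three experiments.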

[9] = system: CCRF-CEM; experiment: Cytotoxicity against human CEM cells after 72 hrs by MTT assay; type: functional, cell-based
In short: (§1)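 Cells seeded at 8 × 10^3 per well and left 18 h at 37 °C, 5% CO2, then given fresh medium with compound at a range of concentrations for 72 h; DMSO at most 0.25% final. Viability read by MTT relative to 0.25% DMSO-treated cells. […] LoVoDoxo kept in Ham's F12 with 0.1 μg/mL doxorubicin; A549-T12 kept in DMEM with 12 nM paclitaxel.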

[10] = Cytotoxicity against human A549-T12 cells after 72 hrs by MTT assay; type: functional, cell-based; conditions: A549, 72 h; in short: as §1
[11] = system: CCRF-CEM; experiment: Resistance ratio of IC50 for human CEM/VBL100 cells to IC50 for human CEM cells; type: functional
[12] = system: LoVo; experiment: Cytotoxicity against human doxorubicin-resistant LoVo cells after 72 hrs by MTT assay; type: functional, cell-based; in short: as §1
[13] = system: LoVo; experiment: Cytotoxicity against human LoVo cells after 72 hrs by MTT assay; type: functional, cell-based; in short: as §1
[14] = Cytotoxicity against human CEM/VBL100 cells after 72 hrs by MTT assay; type: functional, cell-based; conditions: CEM/VBL100, 72 h; in short: as §1
[15] = system: HeLa; experiment: Induction of cell cycle arrest in human HeLa cells assessed as increase in G2/M phase cells at 15 to 250 nM after 24 hrs by flow cytometry; type: functional, cell-based
In short: (§2)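 Exponentially growing HeLa cells (5 × 10^5) were treated 24 h at 15–250 nM. Cells were fixed in ice-cold 70% ethanol, lysed with RNase A/0.1% Triton X-100 buffer and stained with propidium iodide. DNA content was measured by flow cytometry to score G2/M fraction. Mean ± SEM of three independent experiments.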

[16] = system: A549; experiment: Resistance ratio of IC50 for human A549-T12 cells to IC50 for human A549 cells; type: functional
[17] = system: LoVo; experiment: Resistance ratio of IC50 for human doxorubicin-resistant LoVo cells to human LoVo cells; type: functional
[18] = system: HeLa; experiment: Induction of cell cycle arrest in human HeLa cells assessed as increase in G2/M phase cells at 30 nM after 24 hrs by flow cytometry; type: functional, cell-based
In short: (§3)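 5 × 10^5 exponentially growing HeLa cells were treated with 15–250 nM for 24 h, fixed in ice-cold 70% ethanol, then treated with lysis buffer containing RNase A and 0.1% Triton X-100. PI staining of DNA content, read by flow cytometry. Mean ± SEM of three independent experiments.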

[19] = system: HeLa; experiment: Induction of cell cycle arrest in human HeLa cells assessed as decrease in G1 phase cells at 15 to 250 nM after 24 hrs by flow cytometry; type: functional, cell-based; in short: as §3
[20] = system: HeLa; experiment: Induction of apoptosis in human HeLa cells assessed as increase in annexin-V positive apoptotic cells at 50 to 100 nM by FITC conjugated annexin-V/PI staining-based flow cytometry; type: functional, cell-based; conditions: TDE = time-dependent effect
In short: (§4)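 Flow cytometry of HeLa cells after 24 or 48 h exposure, double-stained with annexin-V-FITC and propidium iodide. Excitation at 488 nm, emission at 525 nm (FITC) and 585 nm (PI). Quadrants scored as live, early apoptotic, late apoptotic or necrotic cells.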

[21] = system: HeLa; experiment: Induction of cell cycle arrest in human HeLa cells assessed as G2/M phase cells at 60 nM after 24 hrs by flow cytometry; type: functional; in short: as §2
[22] = system: HeLa; experiment: Induction of mitochondrial depolarization in human HeLa cells at 50 to 100 nM by JC1-based fluorescent staining; type: functional, cell-based; conditions: TDE = time-dependent effect
In short: (§5)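 Mitochondrial membrane potential in HeLa cells after 24 or 48 h incubation, measured with the JC-1 dye by flow cytometry. Aggregates read as red (590 nm) and monomers as 530 nm; output is the percentage of depolarized cells. Mean ± SEM of three independent experiments.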

[23] = system: HeLa; experiment: Induction of ROS production in human HeLa cells at 50 to 100 nM after 24 to 48 hrs by HE staining-based flow cytometry; type: functional, cell-based
In short: (§6)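 HeLa cells were exposed for 24 or 48 h, then stained with hydroethidine or H2-DCFDA for ROS and read by flow cytometry. DMSO ≤0.25%. Mean ± SEM of three independent experiments.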

[24] = system: HeLa; experiment: Induction of apoptosis in human HeLa cells assessed as increase in annexin-V positive apoptotic cells after 24 to 48 hrs by FITC conjugated annexin-V/PI staining-based flow cytometry; type: functional, cell-based; in short: as §4
[25] = system: HeLa; experiment: Induction of cell cycle arrest in human HeLa cells assessed as decrease in S phase cells at 15 to 250 nM after 24 hrs by flow cytometry; type: functional, cell-based; in short: as §3
[26] = system: HeLa; experiment: Induction of cell cycle arrest in human HeLa cells assessed as increase in G2/M phase cells after 24 hrs by flow cytometry; type: functional, cell-based; in short: as §3
[27] = system: HeLa; experiment: Induction of ROS production in human HeLa cells at 50 to 100 nM after 24 to 48 hrs by H2-DCFDA staining-based flow cytometry; type: functional, cell-based; in short: as §6
[28] = system: HeLa; experiment: Induction of mitochondrial depolarization in human HeLa cells after 24 to 48 hrs by JC1-based fluorescent staining; type: functional, cell-based; in short: as §5

SMILES | IC50 [1] | IC50 [2] | IC50 [3] | IC50 [4] | IC50 [5] | IC50 [6] | inhibition [7] | IC50 [8] | other results
COc1ccc(-c2nnnn2-c2cc(OC)c(OC)c(OC)c2)cc1C | 5.6 nM | 2500 nM | 2 nM | 15.4 nM | 2.1 nM | 37.7 nM | 59% | 4.1 nM | –
COc1cc(-n2nnnc2-c2ccc(C)cc2)cc(OC)c1OC | 673 nM | – | 329 nM | 1780 nM | 255 nM | 3420 nM | – | 222 nM | –
CCCOc1ccc(-c2nnnn2-c2cc(OC)c(OC)c(OC)c2)cc1 | 105 nM | 3100 nM | 43.3 nM | 66.2 nM | 11.1 nM | 495 nM | 46% | 47 nM | –
CCCCCOc1ccc(-c2nnnn2-c2cc(OC)c(OC)c(OC)c2)cc1 | > 10000 nM | – | > 10000 nM | > 10000 nM | 6400 nM | > 10000 nM | – | > 10000 nM | –
COc1cc(-n2nnnc2-c2cccs2)cc(OC)c1OC | > 10000 nM | – | > 10000 nM | > 10000 nM | > 10000 nM | > 10000 nM | – | > 10000 nM | –
COc1cc(-c2nnnn2-c2cc(OC)c(OC)c(OC)c2)cc(OC)c1OC | > 10000 nM | – | > 10000 nM | > 10000 nM | > 10000 nM | > 10000 nM | – | > 10000 nM | –
CCOc1ccc(-c2nnnn2-c2cc(OC)c(OC)c(OC)c2)cc1Cl | 1.6 nM | 2000 nM | 0.8 nM | 1.8 nM | 2.6 nM | 28.8 nM | 58% | 0.23 nM | IC50 [9]: 0.7 nM; IC50 [10]: 31.5 nM; Ratio IC50 [11]: 1; IC50 [12]: 15.7 nM; IC50 [13]: 12.5 nM; IC50 [14]: 0.7 nM; Activity [15]: Active; Ratio IC50 [16]: 1.1; Ratio IC50 [17]: 1.3
COc1ccc(-c2nnnn2-c2cc(OC)c(OC)c(OC)c2)cc1 | 4.6 nM | 2500 nM | 2.9 nM | 38.5 nM | 2.6 nM | 222 nM | 54% | 2.6 nM | –
CCOc1ccc(-n2nnnc2-c2cc(OC)c(OC)c(OC)c2)cc1 | 3.1 nM | 2000 nM | 0.7 nM | 2.8 nM | 0.3 nM | 7.4 nM | 71% | 0.26 nM | IC50 [9]: 3.8 nM; Activity [18]: Active; Activity [19]: Active; Activity [20]: tde; Activity [21]: >80%; Activity [22]: tde; Activity [23]: Active; Activity [24]: Dose-dependent effect; IC50 [10]: 4.2 nM; Ratio IC50 [11]: 0.1; Activity [25]: Active; IC50 [12]: 96.9 nM; Activity [26]: Dose-dependent effect; IC50 [13]: 118 nM; IC50 [14]: 0.5 nM; Activity [27]: Active; Ratio IC50 [16]: 0.6; Activity [28]: Dose-dependent effect; Ratio IC50 [17]: 0.8
COc1ccc(-n2nnnc2-c2cc(OC)c(OC)c(OC)c2)cc1 | 265 nM | 2100 nM | 40.3 nM | 27.1 nM | 952 nM | > 10000 nM | 70% | 209 nM | –
